bIAP act = increases bovine intestinal alkaline phosphatase activity | purified bovine IAP, CDP-star luminescence, 30 min; hits give high values; fold of DMSO-control signal, blank-subtracted | hit rate 0.17% among 200,000 | activation factor at 20 µM;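 active = activation factor of 2 or more at 20 µM, a signal rise over negative controls twice the positive control's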
bIAP inh = intestinal alkaline phosphatase (bovine) inhibition; inhibition, % at 20 µM; 190,000 tested, under 10 active; purified bovine IAP, CDP-star luminescence, 30 min; AID 1019;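 active = over 50% inhibition of intestinal alkaline phosphatase at 20 µM in the single-dose screen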
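Assay system – bovine IAP enzyme · Quantity – bovine IAP at 1/65,000,000 final dilution · Detection – CDP-star luminescence signal · Times – 30 min reaction at room temperature · Also added – CDP-star substrate at 30 µM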
mIAP activ = mouse IAP activation; muIAP, CDP-Star luminescence, 30 min; hits give high values; 1 = vehicle-only enzyme signal, 0 = enzyme-free wells; activation factor at 10 µM; hit rate 0.24% among 330,000; AID 2805;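 active = activation factor of at least 2 at 20 µM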
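Assay system: mouse IAP enzyme; Reagent: CDP-Star chemiluminescent phosphatase substrate; Compound: DMSO-dissolved test compounds; Incubation: 30 min, room temperature; Technique: luminescence from enzymatic CDP-Star hydrolysis; Controls: DMSO-only wells and no-enzyme negative control.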
hIAP activ = increases human intestinal alkaline phosphatase activity; P09923; purified human IAP, CDP-Star luminescence, 30 min; hits give high values; 1 = vehicle-only enzyme, 0 = enzyme-free background; activation factor at 10 µM; hit rate 0.16% among 330,000; AID 2524;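 active = activation factor of the enzyme at least 2-fold when tested at 20 µM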
Target sequence (P09923 whole entry, looked up): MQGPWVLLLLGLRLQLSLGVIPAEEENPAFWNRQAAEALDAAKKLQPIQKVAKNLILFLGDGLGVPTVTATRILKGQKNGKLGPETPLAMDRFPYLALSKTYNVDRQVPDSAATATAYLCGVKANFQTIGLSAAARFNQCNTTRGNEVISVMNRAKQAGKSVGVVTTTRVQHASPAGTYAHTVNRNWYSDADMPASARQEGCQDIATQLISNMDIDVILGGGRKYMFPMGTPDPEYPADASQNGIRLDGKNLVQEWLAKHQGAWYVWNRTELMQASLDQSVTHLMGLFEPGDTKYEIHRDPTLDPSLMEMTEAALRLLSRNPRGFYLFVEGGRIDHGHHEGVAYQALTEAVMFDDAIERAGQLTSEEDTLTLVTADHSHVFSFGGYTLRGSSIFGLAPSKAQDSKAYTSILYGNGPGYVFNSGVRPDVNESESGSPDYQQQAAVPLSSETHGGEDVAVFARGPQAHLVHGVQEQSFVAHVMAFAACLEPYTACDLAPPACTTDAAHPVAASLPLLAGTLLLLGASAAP
mIAP block = mouse IAP inhibition | purified mouse IAP, CDP-Star luminescence, 30 min | inhibition, % at 10 µM | hit rate 0.2% among 330,000 | AID 2806;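 active = inhibition of at least 40% at 10 µM in the primary screen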;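 also: plate controls were DMSO with enzyme for no effect and no enzyme wells for full effect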
hIAP inh = blocks human intestinal alkaline phosphatase; P09923; purified IAP, CDP-Star luminescence, 30 min; inhibition, % at 10 µM; hit rate 0.12% among 330,000; AID 2544;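 active = inhibition reaching a set limit with compound at 10 µM in the primary screen, cut at about 35% in these data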;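 also: plate controls were DMSO wells with enzyme for no effect and no-enzyme buffer wells for full effect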
mIAP inh conf = mouse IAP inhibition confirmation; shares compounds with mIAP block; purified mouse IAP, CDP-Star luminescence, 30 min; inhibition, % at 10 µM; hit rate 4.7% among 11,000;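 active = inhibition of at least 40% at 10 µM in either of the two replicates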;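 also: plate controls were DMSO wells with enzyme for no effect and buffer wells lacking enzyme for full effect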
Numbers without * were called inactive; nt = not tested or not shown. The list is not random: actives were taken first. Their share in the collection is about 0.79%.

SMILES	bIAP act	bIAP inh	mIAP activ	hIAP activ	mIAP block	hIAP inh	mIAP inh conf
O=C(O)c1ccc(-n2cc(-c3cc4ccccc4oc3=O)[nH]c2=S)cc1	1	2	nt	nt	nt	nt	nt
O=c1c(O)c(-c2cc(O)c(O)c(O)c2)oc2cc(O)cc(O)c12	nt	nt	0.25	1.2	75*	-20	75*
Cc1cc2nc(C)n(CCCNC(=O)Nc3cccc4ccccc34)c2cc1C	2.7*	-167	2.6*	1.1	-156	-14	-118
CCCCN1C(=O)/C(=C/C=C2\N(C)c3ccccc3C2(C)C)SC1=S	0.5	nt	0.49	0.77	51*	23	43*
CC(C)C1Nc2ccc(S(N)(=O)=O)cc2C2C=CCC21 (configuration not stated)	1	-3	0.52	0.91	48*	10	45*
O=C(CN1C(=O)NC2(CCc3ccccc32)C1=O)c1ccc(Br)cc1 (configuration not stated)	nt	nt	0.95	0.93	5	7	nt
CNC(=S)NC1CC2CCC(C1)N2Cc1ccccc1 (configuration not stated)	0.9	10	1	0.93	-2	7	nt
O=S(=O)(c1ccc(NC(=S)Nc2ccccc2)cc1)N1CCOCC1	1	2	1	1.1	-1	-6	nt
COc1cc(C(=O)O)ccc1OCc1ccncc1	nt	nt	1.1	0.95	-7	5	nt
CCn1cc(CN2CCN(CCC(C)C)C(CCO)C2)c2ccccc21 (configuration not stated)	nt	nt	0.92	1.2	8	-16	nt
CN1CCN(S(=O)(=O)c2ccc3[nH]c(=O)oc3c2)CC1	0.8	19	0.57	0.86	43*	14	59*
Nc1ccncc1N	nt	nt	0.28	1.2	72*	-21	75*
Cc1cccc(NC(=O)NC(C)CCc2ccccc2)c1 (configuration not stated)	1.1	-13	2.8*	1	-180	-4	-183
CCOC(=O)c1ccc(NS(=O)(=O)c2cc3c4c(c2)CCN4C(=O)CC3)cc1	nt	nt	0.89	0.97	11	3	nt
COc1ccc(C(=O)OCC(=O)Nc2ncc([N+](=O)[O-])s2)cc1OC	nt	nt	0.37	0.88	63*	12	76*
Oc1cccc(O)c1O	nt	nt	0.48	1	52*	0	58*
COc1ccccc1C(=O)COC(=O)c1nc(Cl)ccc1Cl	nt	nt	1	0.98	-3	2	nt
O=C(NC1CCSc2ccccc21)c1cccc(OC(F)F)c1 (configuration not stated)	nt	nt	0.97	1.1	3	-10	nt
COc1cccc(-c2cccc(NC(=O)C3CCN(Cc4cnn(C)c4)CC3)c2)c1	nt	nt	1.2	1	-21	-4	nt
CC(C)(C)c1nc(NC(=O)Nc2ccccc2)sc1Br	1	-2	2.9*	0.95	-192	5	-112
O=C1CC(c2ccco2)CC(O)=C1C=Nc1cc(Cl)ccc1Cl (configuration not stated)	1	-2	0.6	0.98	40	2	nt
CCN(Cc1ccccc1)C(c1cc2cc(C)ccc2[nH]c1=O)c1nnnn1CCOC (configuration not stated)	0.8	16	0.44	1.1	56*	-13	57*
O=C1c2ccccc2-c2onc3c(N4CCN(CCO)CC4)cc(N4CCN(C(=O)c5ccco5)CC4)c1c23	nt	nt	0.97	0.84	3	16	nt
COc1cccc(OC)c1C(=O)Nc1ccc(S(=O)(=O)Nc2ncccn2)cc1	nt	nt	0.91	0.9	9	10	nt
COc1ccccc1CNC(=O)COC(=O)c1cc(=O)[nH]c2ccccc12	nt	nt	1.1	1	-5	0	nt
